Results taken from ChEMBL document CHEMBL1152331, “seco-Abietane diterpenoids, a phenylethanoid derivative, and antitubercular constituents from Callicarpa pilosissima” (2009).
Values after ≈ are worked out from the molar mass of the structure shown.

These compounds were tested on Mycobacterium tuberculosis (assay: Antitubercular activity against Mycobacterium tuberculosis H37Rv after 2 weeks). Conditions: 336 h.
Type: functional
Procedure, shortened: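 Agar proportion method on Middlebrook 7H10 with OADC; compound mixed into agar at 50-56 °C by serial dilution, final 100 to 0.8 µg/mL, poured into quadrant plates. Inoculum in 7H9 broth adjusted to McFarland no. 1, then diluted 10-2; 33 µL per quadrant. Incubated 35 °C, 10% CO2, 2 weeks; MIC read. Ethambutol as positive control.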
`CC(C)c1ccc2c(c1)CC[C@H]1C(C)(C)C(=O)CC[C@]21C` gave an MIC of 148 µM (≈ 42.1 µg/mL).
With `CC(C)c1ccc2c(c1)C(=O)C[C@H]1C(C)(C)CCC[C@]21C` the MIC was > 300 µM.
Compound `C=C(C)[C@@H]1CCc2cc(C(C)C)ccc2[C@@]1(C)CCC(=O)OC` has an MIC of 153 µM (≈ 48.1 µg/mL).
`COc1ccc(-c2oc3cc(OC)c(OC)c(O)c3c(=O)c2OC)cc1O` [CASTICIN] showed an MIC of 214 µM (≈ 80.1 µg/mL).
With `CC(C)=CCC/C(C)=C/CC/C(C)=C/CC/C=C(\C)CC/C=C(\C)CCC=C(C)C` [SQUALENE] the MIC was 122 µM (≈ 50.1 µg/mL).
Work on `CC[C@@H](CO)NCCN[C@@H](CC)CO` [ETHAMBUTOL] yielded an MIC of 30.6 µM (≈ 6.25 µg/mL).
`CC[C@H](CC[C@@H](C)[C@H]1CC[C@H]2[C@@H]3CC=C4CC(=O)CC[C@]4(C)[C@H]3CC[C@]12C)C(C)C` [BETA-SITOSTENONE] was tested, and the MIC was > 300 µM.
`COc1cc([C@H]2OC[C@@H]3C(=O)OC[C@@H]32)cc(OC)c1O` was tested, and the MIC was 257 µM (≈ 72.1 µg/mL).
In the case of `CCCCCCCCCCCCCCCCCC(=O)O` [STEARIC ACID], the MIC is reported as > 300 µM.
In the case of `CCCCCCCCCCCCCC(=O)OCCc1ccc(O)cc1`, the MIC is reported as > 300 µM.
With `COc1ccc(-c2oc3cc(OC)c(OC)c(OC)c3c(=O)c2OC)cc1OC` [HEXAMETHOXYFLAVONE] the MIC was 179 µM (≈ 72.1 µg/mL).
In the case of `COc1cc2oc(-c3ccc(O)cc3)c(OC)c(=O)c2c(O)c1OC` [PENDULETIN], the MIC is reported as 157 µM (≈ 54.1 µg/mL).
In the case of `C=C(C)[C@@H]1CC=C2C=C(C(C)C)CC[C@@H]2[C@@]1(C)CCC(=O)O` [CALLICARPIC ACID A], the MIC is reported as 238 µM (≈ 72.1 µg/mL).
With `C=C(C)[C@@H]1CCC2=C(C(=O)C=C(C(C)C)C2=O)[C@@]1(C)CCC(=O)O` [CALLICARPIC ACID B] the MIC was 63.6 µM (≈ 21 µg/mL).
`C=C(C)[C@@H]1CC=C2C=C(C(C)C)CC[C@]2(O)[C@@]1(C)CCC(=O)O` [9R-HYDROXYCALLICARPIC ACID A] gave an MIC of 113 µM (≈ 36 µg/mL).
Work on `COc1ccc(-c2cc(=O)c3c(O)cc(O)cc3o2)cc1` [ACACETIN] yielded an MIC of 282 µM (≈ 80.1 µg/mL).
`COc1ccc(-c2oc3cc(OC)c(OC)c(O)c3c(=O)c2OC)cc1OC` [ARTEMETIN] was tested, and the MIC was 186 µM (≈ 72.1 µg/mL).
`C=C(C)[C@@H]1CCC2=C(CCC(C(C)C)=C2)[C@@]1(C)CCC(=O)OC` gave an MIC of 38 µM (≈ 12 µg/mL).
